From ChEMBL document CHEMBL5705886, “GSK1070916, a potent Aurora B/C kinase inhibitor with broad antitumor activity in tissue culture cells and human tumor xenograft models” (Mol Cancer Ther, 2009)
Activity calls are given as the source filed them. No cut-off for these calls is given here.

Experiments:
A549 [1] = experiment: Induction of mitotic alteration in human A549 cells formation of malformed bipolar at 12 to 330 nmol/L incubated for 24 hrs by immunofluorescent microscopy based analysis; format: functional, cell-based; conditions: dose lower […], dose upper 330.0 nmol/L
HL-60 [2] = experiment: Antitumor activity in human HL-60 cells xenografted in SCID mouse assessed as median survival time at 12.5 mg/kg, ip administered once daily for 5 consecutive days with 2 days off scheduled for 2 cycles measured upto 120 days; format: functional; conditions: time <= 120 day
DG-75 = experiment: Antiproliferative activity against human DG-75 cells assessed as inhibition of cell viability measured for 6 to 7 days by cell titer glo assay; format: functional, cell-based
Outline: (§1)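 Tumor lines plated in recommended growth media, overnight at 37°C, 5% CO2, then given serial dilutions; a T=0 plate read with CellTiter-Glo at dosing. After 6–7 d of exposure, viability read by CellTiter-Glo luminescence. No-cell wells subtracted, data expressed as % of DMSO control.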

HCT-116 = experiment: In vivo inhibition of Aurora B in human HCT-116 cells xenografted in athymic nude mouse assessed as inhibition of HH3-S10 phosphorylation administered as single ip dose incubated for 0.5 to 72 hrs; format: functional, organism-based; conditions: dose 25-100 mg/kg, time 0.5-72 hrs
HL-60 [3] = experiment: Antitumor activity in human HL-60 cells xenografted in SCID mouse assessed as median survival time at 25 mg/kg, ip administered once daily for 5 consecutive days with 2 days off scheduled for 2 cycles measured upto 120 days; format: functional; conditions: time <= 120 day
CA46 = experiment: Antiproliferative activity against human CA46 cells assessed as inhibition of cell viability measured for 6 to 7 days by cell titer glo assay; format: functional, cell-based; outline: as §1
OVCAR-8 = experiment: Antiproliferative activity against human OVCAR-8 cells assessed as inhibition of cell viability measured for 6 to 7 days by cell titer glo assay; format: functional, cell-based
Outline: (§2)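 Cells seeded in recommended growth medium, held overnight at 37°C in 5% CO2, then exposed to serial dilutions of inhibitor for 6–7 d. A time-zero plate was read with CellTiter-Glo at dosing. Luminescent viability read at the end. No-cell wells subtracted as background, data expressed as percent of DMSO control.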

MOLT-3 = experiment: Antiproliferative activity against human MOLT-3 cells assessed as inhibition of cell viability measured for 6 to 7 days by cell titer glo assay; format: functional, cell-based
Outline: (§3)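 Cells seeded in recommended growth medium, incubated overnight at 37°C in 5% CO2, then exposed to serial dilutions of inhibitor for 6–7 d. A parallel plate was read with CellTiter-Glo at compound addition as a T=0 value. The luminescent viability readout had no-cell background subtracted and was expressed as % of DMSO control.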

HL-60 [4] = experiment: Antitumor activity in human HL-60 cells xenografted in SCID mouse assessed as reduction in tumor growth at 100 mg/kg, ip administered once daily for 5 consecutive days with 2 days off scheduled for 2 cycles measured upto 60 days; format: functional, organism-based; conditions: time 60.0 day
NCI-H358 = experiment: Antiproliferative activity against human NCI-H358 cells assessed as inhibition of cell viability measured for 6 to 7 days by cell titer glo assay; format: functional, cell-based; outline: as §3
[5] = Toxicity in SCID nude mouse xenografted with human SW620 cells assessed as body weight loss at 25 to 100 mg/kg, ip administered once daily for 5 consecutive days with 2 days off scheduled for 3 cycles measured upto 60 days relative to control; format: organism-based, SW-620; conditions: in vivo, 1440 h, dose 25-100 mg/kg, time 60 day
MV-4-11 (human) [6] = experiment: Antitumor activity in human MV-4-11 cells xenografted in NOD-SCID mouse assessed as median survival time at 20 mg/kg, ip administered once daily for 5 consecutive days with 2 days off scheduled for 3 cycles measured upto 120 days; conditions: time <= 120 day
[7] = Antiproliferative activity against human F-36P cells assessed as inhibition of cell viability measured for 6 to 7 days by cell titer glo assay; format: functional, cell-based; outline: as §1
[8] = Antiproliferative activity against human CML-T1 cells assessed as inhibition of cell viability measured for 6 to 7 days by cell titer glo assay; format: functional, cell-based; outline: as §1
NALM-6 = experiment: Antiproliferative activity against human NALM-6 cells assessed as inhibition of cell viability measured for 6 to 7 days by cell titer glo assay; format: functional, cell-based; outline: as §3
[9] = Toxicity in SCID nude mouse xenografted with human NCI-H460 cells assessed as drug tolerance at 25 to 100 mg/kg, ip administered once daily for 5 consecutive days with 2 days off scheduled for 3 cycles measured upto 60 days; format: organism-based; conditions: in vivo, 1440 h, dose 25-100 mg/kg, time < 60 day
A549 [10] = experiment: Induction of mitotic alteration in human A549 cells formation of multipolar spindles at 12 to 330 nmol/L incubated for 24 hrs by immunofluorescent microscopy based analysis; format: functional, cell-based; conditions: dose lower […], dose upper 330.0 nmol/L
[11] = Toxicity in SCID nude mouse xenografted with human HL-60 cells assessed as body weight loss at 100 mg/kg, ip administered once daily for 5 consecutive days with 2 days off scheduled for 2 cycles measured upto 60 days; format: organism-based; conditions: in vivo, 1440 h, time < 60 day
SU-DHL-16 = experiment: Antiproliferative activity against human SU-DHL-16 cells assessed as inhibition of cell viability measured for 6 to 7 days by cell titer glo assay; format: functional, cell-based; outline: as §2
[12] = Antiproliferative activity against human TO 175.T cells assessed as inhibition of cell viability measured for 6 to 7 days by cell titer glo assay; format: functional, cell-based; outline: as §2
RKO = experiment: Antiproliferative activity against human RKO cells assessed as inhibition of cell viability measured for 6 to 7 days by cell titer glo assay; format: functional, cell-based; outline: as §2
HCT-8 = experiment: Antiproliferative activity against human HCT-8 cells assessed as inhibition of cell viability measured for 6 to 7 days by cell titer glo assay; format: functional, cell-based; outline: as §1
MC116 = experiment: Antiproliferative activity against human MC116 cells assessed as inhibition of cell viability measured for 6 to 7 days by cell titer glo assay; format: functional, cell-based; outline: as §3
[13] = Antiproliferative activity against human BC1 cell line assessed as inhibition of cell viability measured for 6 to 7 days by cell titer glo assay; format: functional, cell-based; outline: as §1
[14] = In vivo inhibition of Aurora B in human HCT-116 cells xenografted in athymic nude mouse assessed as reduction in HH3-S10 phosphorylation at 100 mg/kg, ip single dose measured upto 24 hrs relative to control; format: functional; design: scale not given: the % may be the effect or the level left
[15] = Toxicity in SCID nude mouse xenografted with human HL-60 cells assessed as drug tolerance at 100 mg/kg, ip administered once daily for 5 consecutive days with 2 days off scheduled for 2 cycles measured upto 60 days; conditions: in vivo, 1440 h
[16] = target: Aurora kinase B/Inner centromere protein (Homo sapiens, UniProt Q96GD4); experiment: Binding affinity to AurB/INCENP (unknown origin) assessed as inhibition constant; format: protein-complex assay
Aurora kinase B/Inner centromere protein, sequence (Q96GD4 whole entry): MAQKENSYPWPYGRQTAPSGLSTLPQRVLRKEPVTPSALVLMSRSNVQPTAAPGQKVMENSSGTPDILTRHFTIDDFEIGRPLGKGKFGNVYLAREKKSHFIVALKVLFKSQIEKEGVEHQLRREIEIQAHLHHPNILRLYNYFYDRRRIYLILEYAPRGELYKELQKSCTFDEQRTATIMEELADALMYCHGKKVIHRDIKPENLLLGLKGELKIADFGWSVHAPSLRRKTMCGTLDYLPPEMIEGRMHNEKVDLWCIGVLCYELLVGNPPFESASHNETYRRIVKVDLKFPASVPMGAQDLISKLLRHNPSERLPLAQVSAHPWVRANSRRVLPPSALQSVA
Aurora kinase B/Inner centromere protein, sequence (Q9NQS7 whole entry, further chain): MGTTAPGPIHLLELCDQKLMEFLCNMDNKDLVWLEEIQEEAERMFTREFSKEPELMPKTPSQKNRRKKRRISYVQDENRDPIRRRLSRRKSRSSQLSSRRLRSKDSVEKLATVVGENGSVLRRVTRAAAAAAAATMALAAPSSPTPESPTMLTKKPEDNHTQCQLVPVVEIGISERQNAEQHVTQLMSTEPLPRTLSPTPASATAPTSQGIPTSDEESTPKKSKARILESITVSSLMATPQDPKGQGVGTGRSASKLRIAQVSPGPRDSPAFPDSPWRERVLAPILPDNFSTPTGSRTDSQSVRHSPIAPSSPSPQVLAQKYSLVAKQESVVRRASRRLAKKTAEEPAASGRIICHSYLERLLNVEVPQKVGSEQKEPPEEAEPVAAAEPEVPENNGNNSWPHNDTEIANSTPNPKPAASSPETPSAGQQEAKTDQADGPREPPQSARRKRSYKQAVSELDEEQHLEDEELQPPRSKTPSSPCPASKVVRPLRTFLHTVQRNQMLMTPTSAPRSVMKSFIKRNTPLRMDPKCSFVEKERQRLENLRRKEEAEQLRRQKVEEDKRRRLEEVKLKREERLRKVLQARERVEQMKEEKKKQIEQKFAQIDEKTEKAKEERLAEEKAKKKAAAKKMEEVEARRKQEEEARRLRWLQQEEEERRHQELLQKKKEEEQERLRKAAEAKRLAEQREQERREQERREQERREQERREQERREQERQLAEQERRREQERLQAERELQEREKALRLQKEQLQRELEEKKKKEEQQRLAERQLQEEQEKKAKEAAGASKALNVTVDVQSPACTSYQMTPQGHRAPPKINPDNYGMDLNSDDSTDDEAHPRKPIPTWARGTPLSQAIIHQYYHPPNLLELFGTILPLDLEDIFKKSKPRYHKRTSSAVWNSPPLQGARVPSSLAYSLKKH

[17] = Antiproliferative activity against human HuNS1 cells assessed as inhibition of cell viability measured for 6 to 7 days by cell titer glo assay; format: functional, cell-based; outline: as §3
MV-4-11 (human) [18] = experiment: Antitumor activity in human MV-4-11 cells xenografted in NOD-SCID mouse assessed as median survival time at 10 mg/kg, ip administered once daily for 5 consecutive days with 2 days off scheduled for 3 cycles measured upto 120 days; conditions: time <= 120 day
Toledo = experiment: Antiproliferative activity against human Toledo cells assessed as inhibition of cell viability measured for 6 to 7 days by cell titer glo assay; format: functional, cell-based; outline: as §2
[19] = Antiproliferative activity against human A375P cells assessed as inhibition of cell viability measured for 6 to 7 days by cell titer glo assay; format: functional, cell-based; outline: as §1

With `CCn1cc(-c2ccnc3[nH]c(-c4cccc(CN(C)C)c4)cc23)c(-c2ccc(NC(=O)N(C)C)cc2)n1` [GSK-1070916] the Activity (A549 [1]) was “Active”, the MST (HL-60 [2]) was 44 days and the EC50 (DG-75) was 18 nM. The Activity (HCT-116) was “Dose-Dependent Effect”, the MST (HL-60 [3]) was 57 days and the EC50 (CA46) was 5 nM. For the same compound, the EC50 (OVCAR-8) was 30 nM, the EC50 (MOLT-3) was 5 nM and the Activity (HL-60 [4]) was “Active”. It also gave an EC50 (NCI-H358) of 4 nM, an Activity [5] of less than 15% and an MST (MV-4-11 (human) [6]) of 103 days. For the same compound, the EC50 [7] was 10 nM, the EC50 [8] was 3 nM and the EC50 (NALM-6) was 2 nM. The Activity [9] was “Non-Toxic”, the Activity (A549 [10]) was “Active” and the Activity [11] was “Toxic”. For the same compound, the EC50 (SU-DHL-16) was 4 nM, the EC50 [12] was 54 nM and the EC50 (RKO) was 7 nM. The EC50 (HCT-8) was 38 nM, the EC50 (MC116) was 8 nM and the EC50 [13] was 18 nM. The Activity [14] was greater than 60%, the Activity [15] was “Toxic” and the Ki [16] was 0.39 nM. For the same compound, the EC50 [17] was 9 nM, the MST (MV-4-11 (human) [18]) was 70 days and the EC50 (Toledo) was 15 nM. For the same compound, the EC50 [19] was 7 nM.
